Assays:
Rattus norvegicus [1] = experiment: Reduction in circulating lymphocytes count in Lewis rat at 2 mg/kg, po measured at 4 hrs by hematology analyzer based analysis; type: functional; set-up: scale not given: the % may be the effect or the level left
Method in brief: (§1)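 Lewis rats (n = 2−4) dosed orally; whole-blood lymphocyte counts taken 4 h and 24 h after dosing and reduction expressed versus vehicle-treated rats. Significance by ANOVA with Dunnett's test (p < 0.05 vs vehicle). Blood levels of parent and phosphate metabolite measured at the same time points in this PK/PD screen.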

[2] = Reduction in circulating lymphocytes count in Lewis rat at 2 mg/kg, po measured at 24 hrs by hematology analyzer based analysis; type: Functional, organism-based; set-up: scale not given: the % may be the effect or the level left; conditions: in vivo; method in brief: as §1
[3] = Pulmonary toxicity in Lewis rat assessed as fold elevation of BAL protein content at 1 mg/kg, po by chemistry analyzer based analysis relative to control; type: organism-based; conditions: in vivo
Method in brief: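 Lewis rats dosed orally; bronchoalveolar lavage protein measured at study end, expressed as fold over vehicle control.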

Rattus norvegicus [4] = experiment: Reduction in circulating lymphocytes count in Lewis rat at 1 mg/kg, po measured at 4 hrs by hematology analyzer based analysis; type: functional; set-up: scale not given: the % may be the effect or the level left
Method in brief: (§2)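 Lewis rats (n = 2−4) dosed orally at 0.5, 1, 2 or 5 mg/kg; blood parent and phosphate metabolite concentrations and lymphocyte counts taken 4 and 24 h post-dose; phosphate-to-parent ratio from 24 h levels; significance versus vehicle by ANOVA with Dunnett's test.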

[5] = Reduction in circulating lymphocytes count in Lewis rat at 1 mg/kg, po measured at 24 hrs by hematology analyzer based analysis; type: organism-based; set-up: scale not given: the % may be the effect or the level left; conditions: in vivo; method in brief: as §2
[6] = Drug concentration in Lewis rat blood assessed as concentration of parent compound at 1 mg/kg, po measured at 4 hrs by LC-MS/MS analysis; type: ADME, organism-based; conditions: read-out: Ct; for concentration: in vivo, 1 mg/kg, 4 h; for concentration at 4 h: Lewis, blood; method in brief: as §2
[7] = Drug metabolism in Lewis rat blood assessed as concentration of parent compound at 1 mg/kg, po measured at 24 hrs by LC-MS/MS analysis; type: ADME, organism-based; conditions: for concentration / Ct: in vivo, 1 mg/kg, 24 h; for concentration / concentration at 24 h: read-out: Ct; for concentration at 24 h: Lewis, blood; for Ct: BLD = below limit of detection; method in brief: as §2
[8] = Cardiotoxicity in human iPSC derived cardiomyocytes assessed as change in heart rate at 1 nM measured over 2 hrs by multi-electrode array relative to control; type: toxicity, cell-based; conditions: stem cell-derived cardiomyocyte, 0.001 µM
Method in brief: (§3)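 Phosphate metabolite of each compound prepared and tested on cultured human induced pluripotent stem cell-derived cardiomyocytes at 1 and 10 nM; beat rate change averaged over three or more replicates per concentration unless noted (some n = 2).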

[9] = Cardiotoxicity in human iPSC derived cardiomyocytes assessed as change in heart rate at 10 nM measured over 2 hrs by multi-electrode array relative to control; type: toxicity, cell-based; conditions: stem cell-derived cardiomyocyte, 0.01 µM; method in brief: as §3
[10] = Half life in Lewis rat at 1 mg/kg, po measured at 4 to 72 hrs; type: ADME, organism-based; conditions: in vivo, time 4-72 hrs
Method in brief: (§4)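 Half-life estimated from oral-dosing blood PK profiles in Lewis rats sampled at four time points: 4, 24, 48 and 72 h.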

[11] = Drug metabolism in Lewis rat blood assessed as phosphate ester metabolite to parent ratio at 1 mg/kg, po measured at 24 hrs by LC-MS/MS analysis; conditions: in vivo
[12] = Drug concentration in Lewis rat blood assessed as concentration of parent compound at 2 mg/kg, po measured at 24 hrs by LC-MS/MS analysis; type: ADME, organism-based; conditions: in vivo; for concentration: read-out: Ct; method in brief: as §2
[13] = Half life in Lewis rat at 2 mg/kg, po measured at 4 to 72 hrs; type: ADME, organism-based; conditions: Lewis, in vivo, time 4-72 hrs; method in brief: as §4
[14] = Drug concentration in Lewis rat blood assessed as concentration of parent compound at 2 mg/kg, po measured at 4 hrs by LC-MS/MS analysis; type: ADME, organism-based; conditions: Lewis, blood, read-out: Ct; method in brief: as §2
[15] = Ratio of drug metabolism in Lewis rat blood assessed as phosphate ester metabolite to parent drug at 2 mg/kg, po measured at 24 hrs by LC-MS/MS analysis; type: ADME, organism-based; conditions: in vivo; method in brief: as §2

Compound	Activity [5]	concentration at 4 h [6]	concentration at 24 h [7]	half-life [10]	Ratio [11]	fold change (FC) [3]	Activity [8]	Activity [9]	Activity (Rattus norvegicus [4])	further results
COCCC1CCc2cc([C@H]3CC[C@](N)(CO)C3)ccc2C1 (stereo in doubt; 21a)	–	–	–	–	–	–	–	–	–	Activity (Rattus norvegicus [1]): 0%; Activity [2]: 12%
CCCCCCOC1CCc2cc([C@H]3CC[C@](N)(CO)C3)ccc2C1 (stereo in doubt; 30a)	82%	–	–	–	–	1.1	-39%	-40%	–	Activity (Rattus norvegicus [4]; 1 mg/kg, 4 h): 39%; concentration [6]: 53 nM; concentration [7]: 28 nM
CCCCCOC[C@@H]1CCc2cc([C@H]3CC[C@](N)(CO)C3)ccc2C1	80%	27 nM	28 nM	–	–	2	–	–	27%	–
CCSCCCC1CCc2cc([C@H]3CC[C@](N)(CO)C3)ccc2C1 (single isomer, unassigned)	–	–	–	–	–	–	-42%	-53%	–	Activity (Rattus norvegicus [1]): 65%; Activity [2]: 74%; concentration [12]: 42 nM; half-life [13]: 14 h; concentration at 4 h [14]: 190 nM
COCCOC[C@@H]1CCc2cc([C@H]3CC[C@](N)(CO)C3)ccc2C1	13%	15 nM	–	–	–	1.3	–	–	16%	Ct [7]: Bld
CCCOCCOC1CCc2cc([C@H]3CC[C@](N)(CO)C3)ccc2C1 (stereo partly specified)	70%	46 nM	–	–	–	1.3	–	–	72%	Activity (Rattus norvegicus [1]): 0%; Activity [2]: 40%; Ct [7]: Bld; Ct ([12]; BLD = below limit of detection): Bld; Ratio [15]: 2.4; concentration at 4 h [14]: 100 nM
CCCCCCCOC1CCc2cc([C@H]3CC[C@](N)(CO)C3)ccc2C1 (stereo in doubt; 33a)	80%	32 nM	–	29 h	–	0.85	–	–	–	Activity (Rattus norvegicus [4]; 1 mg/kg, 4 h): 13%; concentration [7]: 54 nM
C=CCCOC[C@@H]1CCc2cc([C@H]3CC[C@](N)(CO)C3)ccc2C1	–	–	–	–	–	–	–	–	–	Activity (Rattus norvegicus [1]): 55%; Activity [2]: 74%; concentration [12]: 48 nM; Ratio [15]: 0.9; half-life [13]: 11 h; concentration at 4 h [14]: 170 nM
CCCOCCOC[C@H]1CCc2cc([C@H]3CC[C@](N)(CO)C3)ccc2C1	20%	78 nM	–	–	–	2.4	–	–	67%	Ct [7]: Bld
CCCCCOC[C@H]1CCc2cc([C@H]3CC[C@](N)(CO)C3)ccc2C1	32%	12 nM	18 nM	–	–	1.7	–	–	7%	–
CCCCCOC1CCc2cc([C@H]3CC[C@](N)(CO)C3)ccc2C1 (stereo in doubt; 10a)	78%	244 nM	210 nM	–	0.86	0.94	–	–	–	Activity (Rattus norvegicus [4]; 1 mg/kg, 4 h): 62%
CCCCCCOC1CCc2cc([C@H]3CC[C@](N)(CO)C3)ccc2C1 (stereo in doubt; 30b)	–	–	–	–	–	1.4	–	–	–	Activity (Rattus norvegicus [4]; 1 mg/kg, 4 h): 20%; concentration [6]: 362 nM; concentration [7]: 417 nM
COCCC1CCc2cc([C@H]3CC[C@](N)(CO)C3)ccc2C1 (stereo in doubt; 21b)	–	–	–	–	–	–	–	–	–	Activity [2]: 2%
CCCCCCCOC1CCc2cc([C@H]3CC[C@](N)(CO)C3)ccc2C1 (stereo in doubt; 33b)	–	–	–	–	–	1	–	–	–	Activity (Rattus norvegicus [4]; 1 mg/kg, 4 h): 14%; concentration [6]: 40 nM; concentration [7]: 25 nM
CCCCCOC1CCc2cc([C@H]3CC[C@](N)(CO)C3)ccc2C1 (stereo in doubt; 10b)	67%	–	–	–	0.27	–	-12%	-49%	–	Activity (Rattus norvegicus [4]; 1 mg/kg, 4 h): 32%; concentration [6]: 215 nM; concentration [7]: 240 nM

Continued, in another order:

Activity [5]	concentration at 4 h [6]	concentration at 24 h [7]	half-life [10]	Ratio [11]	Compound	fold change (FC) [3]	Activity [8]	Activity [9]	Activity (Rattus norvegicus [4])	further results
69%	165 nM	180 nM	5 h	1.3	CC/C=C\CC[C@@H]1CCc2cc([C@H]3CC[C@](N)(CO)C3)ccc2C1	–	-21%	-38%	31%	–
71%	66 nM	39 nM	–	0.64	CCCCOC[C@@H]1CCc2cc([C@H]3CC[C@](N)(CO)C3)ccc2C1	0.95	–	–	42%	–
71%	10 nM	14 nM	59 h	8.6	CCC/C=C\CC1CCc2cc([C@H]3CC[C@](N)(CO)C3)ccc2C1 (single isomer, unassigned)	–	-11%	-25%	13%	–
0%	24 nM	24 nM	–	0.27	CCCC/C=C\[C@@H]1CCc2cc([C@H]3CC[C@](N)(CO)C3)ccc2C1	–	–	–	4%	–
72%	57 nM	77 nM	> 75 h	2.6	CCCC/C=C/[C@@H]1CCc2cc([C@H]3CC[C@](N)(CO)C3)ccc2C1	–	–	–	0%	–
62%	31 nM	51 nM	62 h	2.3	CCC/C=C/CC1CCc2cc([C@H]3CC[C@](N)(CO)C3)ccc2C1 (single isomer, unassigned)	–	-9.6%	-23%	10%	–
74%	66 nM	140 nM	4 h	5.8	CC/C=C/CC[C@@H]1CCc2cc([C@H]3CC[C@](N)(CO)C3)ccc2C1	1.1	-11%	-33%	27%	–
75%	30 nM	40 nM	47 h	19	C=CCCCC[C@@H]1CCc2cc([C@H]3CC[C@](N)(CO)C3)ccc2C1	–	–	–	9%	–

From ChEMBL document CHEMBL4732158, “Bicyclic Ligand-Biased Agonists of S1P: Exploring Side Chain Modifications to Modulate the PK, PD, and Safety Profiles” (J Med Chem, 2021)
